Among the data in ChEMBL document CHEMBL1142853 (Bioorg Med Chem Lett, 2005) are Ki, EC50 and Activity values, retold here.

pEC50, pKi: −log10 of the molar value.

In assay [1] the target is T1, 5-hydroxytryptamine receptor 2C (Homo sapiens, UniProt P28335).
T1 sequence (P28335 whole entry): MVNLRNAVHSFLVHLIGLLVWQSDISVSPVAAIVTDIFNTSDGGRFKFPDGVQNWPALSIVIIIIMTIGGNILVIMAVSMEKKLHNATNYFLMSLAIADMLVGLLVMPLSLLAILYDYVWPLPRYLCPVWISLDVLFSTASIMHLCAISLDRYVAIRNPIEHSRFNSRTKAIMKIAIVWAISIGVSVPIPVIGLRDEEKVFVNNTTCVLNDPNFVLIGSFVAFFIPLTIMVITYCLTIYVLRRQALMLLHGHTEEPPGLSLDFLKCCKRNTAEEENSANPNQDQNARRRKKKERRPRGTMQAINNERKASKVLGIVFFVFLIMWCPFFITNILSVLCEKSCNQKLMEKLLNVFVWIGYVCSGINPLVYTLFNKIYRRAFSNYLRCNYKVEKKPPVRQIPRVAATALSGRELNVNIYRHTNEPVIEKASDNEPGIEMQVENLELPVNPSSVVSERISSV
In words: Inhibition constant against human 5-hydroxytryptamine 2C receptor [INI isoforms] using [3H]mesulergine as radioligand with the compound (10 uM) dissolved in DMSO. The procedure, abridged: (§1)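 Competition binding with [3H]ketanserin (5-HT2A), [3H]mesulergine (5-HT2C) or [3H]LSD (5-HT2B) on receptor preparations. Compounds in 10% DMSO were first screened at a single concentration as duplicate determinations, each run in duplicate. Compounds giving >50% inhibition of specific binding were then tested in duplicate from 1 to 100,000 nM. Ki is the mean ± SD of computer-derived estimates, N = 4.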

The target in assay [2] is T1, 5-hydroxytryptamine receptor 2C. The assay can be described thus: Inhibition constant against human 5-hydroxytryptamine 2C receptor [VGI isoforms] using [3H]mesulergine as radioligand with the compound (10 uM) dissolved in DMSO. The procedure, abridged: as §1
Assay [3] deals with T2, 5-hydroxytryptamine receptor 2B (Homo sapiens, UniProt P41595). The assay can be described thus: Inhibition constant against human 5-hydroxytryptamine 2B receptor using [3H]LSD as radioligand with the compound (10 uM) dissolved in DMSO. Put shortly:
as §1

Assay [4] concerns the target T3, 5-hydroxytryptamine receptor 2A (Homo sapiens, UniProt P28223). The assay can be described thus: Inhibition constant against human 5-hydroxytryptamine 2A receptor using [3H]ketanserin as radioligand with the compound (10 uM) dissolved in DMSO. The procedure, abridged: as §1
Assay [5] concerns the target 5-hydroxytryptamine receptor 2A (Rattus norvegicus, UniProt P14842). In words: Inhibition constant against rat 5-hydroxytryptamine 2A receptor using [3H]ketanserin as radioligand with the compound (10 uM) dissolved in DMSO. Put shortly: as §1
Assay [6] deals with T4, 5-hydroxytryptamine receptor 2C (Rattus norvegicus, UniProt P08909).
T4 sequence (P08909 whole entry): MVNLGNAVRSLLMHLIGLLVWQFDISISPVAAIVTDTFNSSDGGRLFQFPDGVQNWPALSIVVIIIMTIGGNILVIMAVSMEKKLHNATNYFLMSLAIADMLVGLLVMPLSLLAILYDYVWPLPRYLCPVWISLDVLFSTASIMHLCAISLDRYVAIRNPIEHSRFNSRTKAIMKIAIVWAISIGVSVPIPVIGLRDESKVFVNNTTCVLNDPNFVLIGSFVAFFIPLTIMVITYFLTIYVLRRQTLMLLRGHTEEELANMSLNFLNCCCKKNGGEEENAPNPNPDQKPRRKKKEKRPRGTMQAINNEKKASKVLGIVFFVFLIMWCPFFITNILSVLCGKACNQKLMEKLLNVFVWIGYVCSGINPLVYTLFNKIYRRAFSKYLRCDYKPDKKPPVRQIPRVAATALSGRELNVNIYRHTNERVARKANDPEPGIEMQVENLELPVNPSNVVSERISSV
The assay can be described thus: Inhibition constant against rat 5-hydroxytryptamine 2C receptor using [3H]mesulergine as radioligand with the compound (10 uM) dissolved in DMSO. Put shortly:
as §1

For assay [7], the target named is T3, 5-hydroxytryptamine receptor 2A. In words: Effective concentration required for accumulation of [3H]inositol phosphate in cells stably expressing human 5-hydroxytryptamine 2A receptor determined by phosphoinositide hydrolysis assay. It is filed as functional. The procedure, abridged: (§2)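 Phosphoinositide hydrolysis measured in cells expressing human 5-HT2A (stable) or 5-HT2B (transient) receptors, loaded overnight with [3H]inositol (15 Ci/mmol; 1 mCi/mL as supplied) in serum-free, inositol-free DMEM. Where SD is given, N ≥ 3.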

Assay [8] addresses T1, 5-hydroxytryptamine receptor 2C. The assay can be described thus: Effective concentration required for accumulation of [3H]inositol phosphate in cells stably expressing human 5-hydroxytryptamine 2C receptor determined by phosphoinositide hydrolysis assay. It is filed as functional.
The target of assay [9] is T3, 5-hydroxytryptamine receptor 2A. The assay can be described thus: Antagonistic activity against accumulation of [3H]-inositol phosphate in cells stably expressing human 5-hydroxytryptamine 2A receptor determined by phosphoinositide hydrolysis assay. It is filed as functional. Particulars: filed as antagonist. Put shortly: (§3)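 Phosphoinositide hydrolysis assay with human receptors, 5-HT2A and 5-HT2C expressed stably and 5-HT2B transiently. Cells were loaded overnight with [3H]inositol (15 Ci/mmol; 1 mCi/mL as supplied) in inositol-free DMEM without serum.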

For assay [10], the target named is T5, 5-hydroxytryptamine receptor 2C (Homo sapiens) (UniProt P28335).
T5 sequence (whole entry): T1 sequence (P28335 whole entry)
In words: Antagonistic activity against accumulation of [3H]inositol phosphate in cells stably expressing human 5-hydroxytryptamine 2C receptor determined by phosphoinositide hydrolysis assay. Particulars: filed as antagonist. The class given is functional. The procedure, abridged: as §3

In assay [11] the target is T2, 5-hydroxytryptamine receptor 2B. In words: Antagonistic activity against accumulation of [3H]inositol phosphate in cells transiently expressing human 5-hydroxytryptamine 2B receptor determined by phosphoinositide hydrolysis assay. It is filed as functional. The settings on record: filed as antagonist. Put shortly: as §3
The target is the same in assay [12]. In words: Effective concentration required for accumulation of [3H]inositol phosphate in cells transiently expressing human 5-hydroxytryptamine 2B receptor determined by phosphoinositide hydrolysis assay. The class given is functional. The procedure, abridged: as §2

T2 sequence (P41595 whole entry): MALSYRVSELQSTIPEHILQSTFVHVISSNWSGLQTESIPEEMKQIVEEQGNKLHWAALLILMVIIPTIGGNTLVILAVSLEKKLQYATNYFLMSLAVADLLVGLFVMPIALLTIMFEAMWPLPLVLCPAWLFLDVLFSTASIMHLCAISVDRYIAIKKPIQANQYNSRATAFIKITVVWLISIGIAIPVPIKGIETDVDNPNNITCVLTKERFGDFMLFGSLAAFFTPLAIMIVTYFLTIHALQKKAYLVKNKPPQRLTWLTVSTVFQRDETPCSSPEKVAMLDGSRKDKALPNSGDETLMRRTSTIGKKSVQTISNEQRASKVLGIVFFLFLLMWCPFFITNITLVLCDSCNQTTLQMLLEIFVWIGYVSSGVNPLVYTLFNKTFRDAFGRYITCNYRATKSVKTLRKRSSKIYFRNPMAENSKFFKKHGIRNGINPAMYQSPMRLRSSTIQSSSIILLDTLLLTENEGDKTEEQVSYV
Sequence of 5-hydroxytryptamine receptor 2A (Rattus norvegicus, UniProt P14842) (P14842 whole entry): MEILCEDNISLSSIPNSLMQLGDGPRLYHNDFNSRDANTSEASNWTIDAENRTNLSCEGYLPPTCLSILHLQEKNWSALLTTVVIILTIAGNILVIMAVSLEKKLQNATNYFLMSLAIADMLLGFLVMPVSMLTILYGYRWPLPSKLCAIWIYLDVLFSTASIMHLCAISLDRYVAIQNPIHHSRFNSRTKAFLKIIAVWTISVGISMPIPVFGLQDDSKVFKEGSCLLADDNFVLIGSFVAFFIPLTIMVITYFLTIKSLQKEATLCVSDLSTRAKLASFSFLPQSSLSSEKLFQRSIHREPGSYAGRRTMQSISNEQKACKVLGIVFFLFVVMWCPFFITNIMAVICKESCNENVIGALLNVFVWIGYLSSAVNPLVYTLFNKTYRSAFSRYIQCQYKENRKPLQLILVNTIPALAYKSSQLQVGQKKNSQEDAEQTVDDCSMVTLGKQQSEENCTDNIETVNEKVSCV
T3 sequence (P28223 whole entry): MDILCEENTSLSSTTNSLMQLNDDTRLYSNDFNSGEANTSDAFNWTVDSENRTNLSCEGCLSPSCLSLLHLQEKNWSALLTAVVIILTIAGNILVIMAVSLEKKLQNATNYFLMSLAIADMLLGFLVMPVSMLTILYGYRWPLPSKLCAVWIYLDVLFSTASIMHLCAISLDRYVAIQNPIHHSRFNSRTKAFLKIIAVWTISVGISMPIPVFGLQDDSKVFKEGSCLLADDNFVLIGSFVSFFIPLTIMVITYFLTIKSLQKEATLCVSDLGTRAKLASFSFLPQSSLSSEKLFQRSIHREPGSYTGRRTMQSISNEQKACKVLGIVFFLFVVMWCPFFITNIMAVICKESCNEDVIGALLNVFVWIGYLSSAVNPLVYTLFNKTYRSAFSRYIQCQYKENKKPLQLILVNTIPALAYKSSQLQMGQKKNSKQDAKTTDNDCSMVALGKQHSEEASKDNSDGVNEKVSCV

As usually defined, the pKi is the Ki on a negative log10 scale, so that one unit is a factor of ten. Low values mean a high Ki, high ones a low Ki. For the compound `Oc1cccc2[nH]cc(CCN3CCCC3)c12`, the pKi in assay [1] is 6.56; in assay [2], 5.75; in assay [3], 6.37; in assay [4] it was 6.37.
Regarding `CN(C)CCc1cn(C)c2cccc(OP(=O)(O)O)c12`, the negative logarithm of the Ki (pKi) was under 5.00 in [1]; 6.27 in assay [2]; 5.26 in assay [3]; under 5.00 in [5]; under 5.00 in assay [6]; under 5.00 in assay [4].
Turning to `Cc1[nH]c2cccc(O)c2c1CCN(C)C`, the pKi was 6.27 in assay [2], 5.77 in assay [5], 5.89 in assay [6] and 6.91 in [4].
In the case of `CN(C)CCc1c[nH]c2cc(O)ccc12`, the pKi in [1] was under 5.00; in assay [2], 5.17; in assay [3] it was 5.20; in assay [5], under 5.00; in [6], 4.72; in assay [4], 5.12.
On to `Oc1cccc2[nH]cc(CCN3CCCc4ccccc43)c12`, for which the pKi in assay [1] is 6.33; in assay [3] it was 5.25; in assay [5], 5.08; in assay [6], 5.84.
Take `CN(C)Cc1cn(C)c2cccc(O)c12`: the pKi in [1] was 7.06; in assay [2], 6.90; in assay [3], 5.91; in assay [4], 6.30.
Broadly, the pEC50 is −log10 of the EC50, conventionally taken in molar units. As for `CN(C)CCc1c[nH]c2cccc(OP(=O)(O)O)c12` [PSILOCYBIN], the pEC50 in [7] is 5.46; in assay [8] it was 6.30.
`CN1CCN(CCc2c[nH]c3cccc(O)c23)CC1`: the negative logarithm of the Ki (pKi) in [1] was 6.99; in assay [3], 6.94; in [5], 5.16; in assay [6], under 5.00; in assay [4], 5.01.
As for `CN(C)CCn1ccc2c(O)cccc21`, the negative-log Ki (pKi) in assay [1] was 5.66; in assay [2], 5.38; in assay [5] it was under 5.00; in assay [6] it was 5.03.
For the compound `CC(Cc1c[nH]c2cccc(O)c12)N(C)C` (centres undefined), the negative logarithm of the Ki (pKi) is 6.90 in assay [1], 6.13 in [3] and 6.01 in [4].
Turning to `CN(C)CCc1cn(C)c2cccc(O)c12`, the pKi was 8.15 in assay [1]; 7.48 in [2]; 7.42 in assay [3]; 6.23 in assay [5]; 7.32 in [6]; 6.05 in [4]. The figures for the negative-log EC50 (pEC50) in assay [7] and in [8] were 6.20 and 7.92, respectively.
`CN(C)Cc1c[nH]c2cccc(O)c12`: the pKi in [1] is 7.62; in assay [2], 7.90; in assay [3], 5.91; in assay [5], 6.08; in [6], 7.31; in assay [4] it was 6.03. In addition, the Activity result in assay [9], in assay [10] and in [11] was “Antagonist” in each case.
In the case of `CCCCn1cc(CCN(C)C)c2c(O)cccc21`, the negative-log Ki (pKi) in [1] is 8.36; in assay [2], 7.85; in assay [3], 8.24; in [5], 6.70; in assay [6], 7.80; in assay [4], 6.51. For the same compound, the figures for the pEC50 in assay [7] and in [8] were 7.49 and 6.23, respectively.
As to `CN(C)CCCc1c[nH]c2cccc(O)c12`, the pKi in [1] is 5.95; in assay [2], 7.08; in assay [3], 7.01; in assay [4], 6.23.
Turning to `CCCCn1cc(CCN(C)C)c2c(OP(=O)(O)O)cccc21`, the pKi in [1] was 7.14; in [2], 6.68; in assay [3], 6.77; in assay [5], under 5.00; in assay [6], 5.24; in assay [4] it was 5.52. The Activity entry in assay [9], in assay [10] and in [11] was “Antagonist” in each case.
`CN(C)CCc1c[nH]c2cccc(F)c12`: the pKi in [1] was 7.09; in assay [2], 7.08; in assay [3] it was 8.08; in [5], 6.00; in assay [6] it was 6.44; in assay [4], 6.47. For the same compound, the pEC50 in assay [7] is 6.02; in [8], 7.00; in assay [12], 5.93.
